We go through 48 compounds from ChEMBL document CHEMBL1128543, “Computer-aided design and synthesis of 5-substituted tryptamines and their pharmacology at the 5-HT1D receptor: discovery of compounds with potential anti-migraine properties” (J Med Chem, 1995).

Common to all, as to details: Oryctolagus cuniculus
In assay [1] the target is 5-hydroxytryptamine receptor 2A (Homo sapiens) (UniProt P28223).
Assay [2] addresses 5-hydroxytryptamine receptor 1D (Homo sapiens) (UniProt P28221). Description: The compound was tested for binding affinity against 5-HT1D receptor. In a few lines: (§1)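 Rabbit saphenous vein rings (male New Zealand White; 4–5 mm) mounted on tungsten wires in Krebs–Henseleit buffer, pH 7.4, 37 °C, gassed with 95% O2/5% CO2, at 2 g passive force. Pretreated for 30 min with pargyline (500 μM) and phenoxybenzamine (0.3 μM), then washed. Cumulative 5-HT curve, then after 60 min a test agonist curve. Potency is p[A50]; α is test maximum/5-HT maximum; n ≥ 3.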

The target is the same in assay [3]. Description: The compound was tested for intrinsic activity against 5-HT1D receptor. Put shortly: as §1

Where only a bound is given, the exact number is not on record here.

Chain of 5-hydroxytryptamine receptor 2A (Homo sapiens) (P28223 whole entry): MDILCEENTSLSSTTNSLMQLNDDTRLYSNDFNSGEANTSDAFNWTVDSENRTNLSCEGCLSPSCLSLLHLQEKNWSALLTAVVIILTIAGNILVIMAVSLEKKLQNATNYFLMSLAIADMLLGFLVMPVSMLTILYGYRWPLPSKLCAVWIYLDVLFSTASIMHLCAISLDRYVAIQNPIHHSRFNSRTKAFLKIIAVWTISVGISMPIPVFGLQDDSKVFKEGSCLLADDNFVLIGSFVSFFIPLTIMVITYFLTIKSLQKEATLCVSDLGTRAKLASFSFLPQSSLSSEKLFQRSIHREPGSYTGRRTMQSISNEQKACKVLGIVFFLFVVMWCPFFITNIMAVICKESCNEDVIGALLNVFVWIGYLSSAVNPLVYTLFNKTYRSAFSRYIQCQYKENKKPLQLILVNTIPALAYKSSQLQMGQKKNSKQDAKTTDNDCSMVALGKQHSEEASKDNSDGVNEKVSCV
Chain of 5-hydroxytryptamine receptor 1D (Homo sapiens) (P28221 whole entry): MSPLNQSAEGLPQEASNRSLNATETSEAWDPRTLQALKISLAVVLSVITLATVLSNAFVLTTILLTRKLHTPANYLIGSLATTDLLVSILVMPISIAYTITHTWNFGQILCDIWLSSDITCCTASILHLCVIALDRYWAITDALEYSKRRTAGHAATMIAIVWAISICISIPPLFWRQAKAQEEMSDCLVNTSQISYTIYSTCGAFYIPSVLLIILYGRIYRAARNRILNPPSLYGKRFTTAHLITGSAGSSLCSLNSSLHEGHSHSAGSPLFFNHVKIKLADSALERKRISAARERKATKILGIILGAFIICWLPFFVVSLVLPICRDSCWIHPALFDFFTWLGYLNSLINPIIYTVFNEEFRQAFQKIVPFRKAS

For `CN(C)CCc1c[nH]c2ccc(CCN3C(=O)NC(Cc4ccc([N+](=O)[O-])cc4)C3=O)cc12` (stereo not drawn), the p[A50] is under 4.5 in assay [1] and 6.8 in assay [2]. In assay [3], this compound showed an Intrinsic activity of 0.6.
Turning to `CN(C)CCc1c[nH]c2ccc(CC3NC(=O)N(CCc4ccccc4)C3=O)cc12` (stereo not drawn), the p[A50] in assay [2] came out at 6. In assay [3], the Intrinsic activity came out at 0.39.
In assay [2], `NCCc1c[nH]c2ccc(CC3NC(=O)N(Cc4ccc(-c5ccccc5)cc4)C3=O)cc12` (stereo not drawn) returned a p[A50] of 6.7. Further, in assay [3], the Intrinsic activity is 0.6.
Turning to `NCCc1c[nH]c2ccc(C(N)=O)cc12`, the p[A50] in assay [1] came out at 5.9; in assay [2], 8.1. The same compound had an Intrinsic activity in assay [3] of 0.84.
On the same counts, the results for `NCCc1c[nH]c2ccc(CC3NC(=O)N(CCCc4ccccc4)C3=O)cc12` (stereo not drawn) are under 4.5, 6.6 and 0.93.
For `CNC(=O)c1cccc(CN2C(=O)NC(Cc3ccc4[nH]cc(CCN)c4c3)C2=O)c1` (stereo not drawn), the p[A50] in assay [1] came out at 4.3; in assay [2] it was 5.8. Also, in assay [3], the Intrinsic activity stood at 0.71.
The compound `COc1ccc2[nH]cc(C3=CCNCC3)c2c1` returned a p[A50] in assay [2] of 7.1. Moreover, the Intrinsic activity in assay [3] stood at 0.89.
As for `CN(C)CCc1c[nH]c2ccc(CCN3C(=O)N[C@@H](Cc4ccc(NS(C)(=O)=O)cc4)C3=O)cc12`, the p[A50] in assay [1] is under 4.5; in assay [2] it was 7.4. Besides, in assay [3], the Intrinsic activity turned out to be 0.6.
On to `CNCCc1c[nH]c2ccc(CCN3C(=O)NC(Cc4cccc(NC(C)=O)c4)C3=O)cc12` (stereo not drawn), for which the p[A50] in assay [1] was under 4.5; in assay [2], 6.9. Further, the Intrinsic activity in assay [3] is 0.6.
On the same counts, the results for `CS(=O)(=O)Nc1cccc(CC2NC(=O)N(CCc3ccc4[nH]cc(CCN)c4c3)C2=O)c1` (stereo not drawn) are under 4.5, 7.2 and 0.8.
`NCCc1c[nH]c2ccc(CCC3NC(=O)N(Cc4ccccc4)C3=O)cc12` (stereo not drawn): the values for the p[A50] in assay [1] and in assay [2] were under 4.5 and 6.7, respectively. This compound came in with an Intrinsic activity in assay [3] of 0.9.
Consider `O=C(CCCN1CCC2(CC1)C(=O)NCN2c1ccccc1)c1ccc(F)cc1`, for which the p[A50] in assay [1] came to 9.7; in assay [2], 5.8.
`NCCc1c[nH]c2ccc(CC3NC(=O)N(Cc4cccc(C(=O)Nc5ccccc5)c4)C3=O)cc12` (stereo not drawn): the p[A50] in assay [1] stood at 3.9; in assay [2], 6.6. In assay [3], this compound had an Intrinsic activity of 0.53.
With `CN(C)CCc1c[nH]c2ccc(CC3NC(=O)N(Cc4cccc(NC(=O)c5ccccc5)c4)C3=O)cc12` (stereo not drawn), the p[A50] in assay [1] amounted to 5; in assay [2] it was 6.3. For the same compound, the Intrinsic activity in assay [3] came out at 0.55.
Take `CS(=O)(=O)Nc1ccc(CC2NC(=O)N(CCc3ccc4[nH]cc(CCN)c4c3)C2=O)cc1` (stereo not drawn): the p[A50] in assay [1] turned out to be 5.2; in assay [2], 7.4. The Intrinsic activity in assay [3] stood at 0.8.
With `CC(=O)Nc1cccc(CC2NC(=O)N(CCc3ccc4[nH]cc(CCN)c4c3)C2=O)c1` (stereo not drawn), the p[A50] was under 4.5 in assay [1] and 7 in assay [2]. The compound also showed an Intrinsic activity in assay [3] of 0.7.
With `CN(C)CCc1c[nH]c2ccc(O)cc12`, the figures for the p[A50] in assay [1] and in assay [2] were 6.8 and 7.3, respectively. In assay [3], the Intrinsic activity was 0.92.
On the same counts, the results for `CCCNC(=O)c1cccc(CN2C(=O)NC(Cc3ccc4[nH]cc(CCN)c4c3)C2=O)c1` (stereo not drawn) are 4.5, 6.8 and 0.99.
For the compound `CN1C(=O)NC(Cc2ccc3[nH]cc(CCN)c3c2)C1=O` (stereo not drawn), the p[A50] was found to be 4 in assay [1] and 4.8 in assay [2].
With `CN(C)CCc1c[nH]c2ccc(CC3NC(=O)N(Cc4ccc(Oc5ccccc5)cc4)C3=O)cc12` (stereo not drawn), the p[A50] in assay [1] was 4.7; in assay [2], 7.4. Also, the Intrinsic activity in assay [3] worked out at 0.79.
In the case of `CN1C(=O)N(Cc2ccccc2)CC1Cc1ccc2[nH]cc(CCN)c2c1` (stereo not drawn), the p[A50] in assay [1] is 5; in assay [2], 7.5.
Compound `CC(=O)Nc1ccc(CN2C(=O)NC(Cc3ccc4[nH]cc(CCN)c4c3)C2=O)cc1` (stereo not drawn) gave a p[A50] in assay [2] of 5.8. In assay [3], the Intrinsic activity is 0.81.
In the case of `CN(C)CCc1c[nH]c2ccc(CCN3C(=O)CNC3=O)cc12`, the values for the p[A50] in assay [1] and in assay [2] were under 4.5 and 6.1, respectively. In assay [3], this compound showed an Intrinsic activity of 0.5.
In the same order, the values of `CN1C(=O)NC[C@@H]1Cc1ccc2[nH]cc(CCN)c2c1` are 5, 6.9 and 0.88.
Regarding `CN(C)CCc1c[nH]c2ccc(CC3NC(=O)N(Cc4ccccc4)C3=O)cc12` (stereo not drawn), the p[A50] is under 4.5 in assay [1] and 5.6 in assay [2].
As for `O=C1CC2(CCCC2)CC(=O)N1CCCCN1CCN(c2ncccn2)CC1`, the p[A50] in assay [2] is 4.5.
Regarding `CNCCc1c[nH]c2ccc(CCN3C(=O)CNC3=O)cc12`, the results for the p[A50] in assay [1] and in assay [2] were under 4.5 and 6.7, respectively. This compound also registered an Intrinsic activity in assay [3] of 0.7.
Regarding `COC(=O)c1ccc(CC2NC(=O)N(CCc3ccc4[nH]cc(CCN)c4c3)C2=O)cc1` (stereo not drawn), the p[A50] in assay [1] was under 4.5; in assay [2] it was 7.3. This compound returned an Intrinsic activity in assay [3] of 0.7.
In the case of `NCCc1c[nH]c2ccc(CC3NC(=O)N(Cc4ccccc4)C3=O)cc12` (stereo not drawn), the values for the p[A50] in assay [1] and in assay [2] were 4 and 6.1, respectively. For the same compound, the Intrinsic activity in assay [3] was found to be 0.72.
Turning to `CN(C)CCc1c[nH]c2ccc(C[C@H]3CNC(=O)N3C)cc12`, the p[A50] in assay [1] was under 4.5; in assay [2], 7. This compound had an Intrinsic activity in assay [3] of 1.
In the case of `Cc1ccc2[nH]cc(CCN)c2c1`, the p[A50] in assay [1] was 6.2; in assay [2], 6.1. Moreover, the Intrinsic activity in assay [3] came out at 1.
Take `NCCc1c[nH]c2ccccc12`: the p[A50] in assay [1] turned out to be 6.1; in assay [2] it was 6.9. For the same compound, the Intrinsic activity in assay [3] was 0.86.
For `O=C1CC2(CCCC2)CS(=O)(=O)N1CCCCN1CCN(c2ncccn2)CC1`, the figures for the p[A50] in assay [1] and in assay [2] were 5.1 and 4.9, respectively.
In the case of `CNS(=O)(=O)Cc1ccc2[nH]cc(CCN(C)C)c2c1`, in assay [2], the p[A50] was 6.6. Further, the Intrinsic activity in assay [3] came to 0.83.
For `Cn1c(Cc2ccc3[nH]cc(CCN)c3c2)cn(Cc2ccccc2)c1=O`, the p[A50] in assay [1] stood at 6.3; in assay [2], 7.1. For the same compound, the Intrinsic activity in assay [3] amounted to 0.95.
As to `C[C@@H](CO)NC(=O)[C@@H]1C=C2c3cccc4[nH]cc(c34)C[C@H]2N(C)C1`, the p[A50] in assay [2] worked out at 9. The Intrinsic activity in assay [3] was determined as 0.9.
`NCCc1c[nH]c2ccc(CC3NC(=O)N(Cc4ccc(C(=O)Nc5ccccc5)cc4)C3=O)cc12` (stereo not drawn): the p[A50] turned out to be 4.5 in assay [1] and 5.9 in assay [2]. Further, the Intrinsic activity in assay [3] was determined as 0.7.
`O=C1NCN(c2ccccc2)C12CCN(CC1COc3ccccc3O1)CC2` (stereo not drawn): the p[A50] in assay [1] was determined as 6.2; in assay [2], 5.1.
In the case of `NCCc1c[nH]c2ccc(CC3NC(=O)N(CCc4ccccc4)C3=O)cc12` (stereo not drawn), the p[A50] was determined as 4.5 in assay [1] and 6.7 in assay [2]. Further, the Intrinsic activity in assay [3] came out at 0.67.
`CC(=O)Nc1cccc(CC2NC(=O)N(CCc3ccc4[nH]cc(CCN(C)C)c4c3)C2=O)c1` (stereo not drawn): the p[A50] was under 4.5 in assay [1] and 7.2 in assay [2]. This compound returned an Intrinsic activity in assay [3] of 0.6.
In the same order, the values of `CN(C)CCc1c[nH]c2ccc(CCC3NC(=O)N(Cc4ccccc4)C3=O)cc12` (stereo not drawn) are 5.9, 6.3 and 0.2.
Take `NCCc1c[nH]c2ccc(CC3NC(=O)N(Cc4cccc(Oc5ccccc5)c4)C3=O)cc12` (stereo not drawn): the p[A50] in assay [1] came out at 4.7; in assay [2], 7.4. The Intrinsic activity in assay [3] is 0.79.
As for `O=C(c1ccc(F)cc1)C1CCN(CCn2c(=O)[nH]c3ccccc3c2=O)CC1`, the p[A50] was determined as 9.1 in assay [1] and 6 in assay [2].
In the case of `NCCc1c[nH]c2ccc(CC3NC(=O)N(Cc4cccc(NC(=O)c5ccccc5)c4)C3=O)cc12` (stereo not drawn), the results for the p[A50] in assay [1] and in assay [2] were 4.6 and 7.3, respectively. For the same compound, the Intrinsic activity in assay [3] was determined as 0.85.
For the compound `CN(C)CCc1c[nH]c2ccc(CCN3C(=O)NC(Cc4ccc(NS(C)(=O)=O)cc4)C3=O)cc12` (stereo not drawn), the p[A50] in assay [1] is under 4.5; in assay [2], 7.4. In assay [3], this compound showed an Intrinsic activity of 0.6.
As to `CS(=O)(=O)Nc1ccc(C[C@H]2NC(=O)N(CCc3ccc4[nH]cc(CCN)c4c3)C2=O)cc1`, the results for the p[A50] in assay [1] and in assay [2] were 5.3 and 7.1, respectively. Further, in assay [3], the Intrinsic activity is 0.7.
`CCC(CO)NC(=O)[C@H]1C=C2c3cccc4c3c(cn4C)CC2N(C)C1` (stereo partly drawn): the p[A50] in assay [2] was 6.7. This compound also showed an Intrinsic activity in assay [3] of 0.64.
Take `CN1C(=O)N(Cc2ccccc2)C(=O)C1Cc1ccc2[nH]cc(CCN)c2c1` (stereo not drawn): the p[A50] is under 4.5 in assay [1] and 6 in assay [2]. Also, the Intrinsic activity in assay [3] came out at 1.
